Experimental data as given in ChEMBL document CHEMBL4130623, “Discovery of Highly Potent Pinanamine-Based Inhibitors against Amantadine- and Oseltamivir-Resistant Influenza A Viruses” (J Med Chem, 2018).
Active and inactive are the calls of the source. The calls are words filed in the database; no cut-off is given here.

Key:
[1] = tested on: Matrix protein 2 (Influenza A virus (A/Udorn/307/1972(H3N2))), P0DOF8 [S31N]; test: Inhibition of Influenza A virus AM2 S31N mutant expressed in Xenopus laevis frog oocytes assessed as maximum reduction in channel current at 100 uM at pH 5.5 after 2 mins by TEVC assay; type: cell-based
Procedure, shortened: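 Xenopus laevis oocytes were microinjected with RNA expressing A/M2 S31N. Compound was applied for 2 min at pH 5.5 and the percentage inhibition of M2 current was recorded by two-electrode voltage clamp. Each measurement was repeated twice with different cells.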

[2] = tested on: Influenza A virus (A/Puerto Rico/8/1934(H1N1)); test: Antiviral activity against Influenza A virus (A/PR/8/34 (H1N1)(NA-H274Y)) infected in MDCK cells assessed as reduction in virus-induced cytopathic effect after 48 hrs by microscopic analysis; type: functional, organism-based
Procedure, shortened: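 MDCK monolayers (5×10^4 cells/well, grown 24 h) were rinsed twice, infected with 100 TCID50 virus for 2 h at 37 °C in 5% CO2, and the inoculum was removed. Two-fold serial compound dilutions in DMEM with 1.5 µg/mL trypsin were added and incubated 48 h at 34 °C. CPE percentage was scored by microscope and EC50 fitted by non-linear regression.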

SMILES: C[C@@H]1C2CC(C[C@H]1NCc1sccc1C1CC1)C2(C)C (single isomer, unassigned)
- inhibition [1]: inactive
- EC50 [2]: 6.85 µM

SMILES: NC12CC3CC(CC(C3)C1)C2 [AMANTADINE]
- EC50 [2]: > 100 µM

SMILES: CCOC(=O)C1=C[C@@H](OC(CC)CC)[C@H](NC(C)=O)[C@@H](N)C1 [OSELTAMIVIR]
- EC50 [2]: > 10 µM
